Measured values reported in ChEMBL document CHEMBL4177756, “Small Molecule Neuropilin-1 Antagonists Combine Antiangiogenic and Antitumor Activity with Immune Modulation through Reduction of Transforming Growth Factor Beta (TGFβ) Production in Regulatory T-Cells” (J Med Chem, 2018).

Assays:
Neuropilin-1 = Neuropilin-1 (Homo sapiens, UniProt O14786); assay: Binding affinity to N-terminal His6-tagged recombinant human NRP1-b1 domain expressed in Escherichia coli Rosetta Gami 2 (DE3) pLysS cells by SPR method
Chain of Neuropilin-1 (O14786 whole entry, the tested form may be a part): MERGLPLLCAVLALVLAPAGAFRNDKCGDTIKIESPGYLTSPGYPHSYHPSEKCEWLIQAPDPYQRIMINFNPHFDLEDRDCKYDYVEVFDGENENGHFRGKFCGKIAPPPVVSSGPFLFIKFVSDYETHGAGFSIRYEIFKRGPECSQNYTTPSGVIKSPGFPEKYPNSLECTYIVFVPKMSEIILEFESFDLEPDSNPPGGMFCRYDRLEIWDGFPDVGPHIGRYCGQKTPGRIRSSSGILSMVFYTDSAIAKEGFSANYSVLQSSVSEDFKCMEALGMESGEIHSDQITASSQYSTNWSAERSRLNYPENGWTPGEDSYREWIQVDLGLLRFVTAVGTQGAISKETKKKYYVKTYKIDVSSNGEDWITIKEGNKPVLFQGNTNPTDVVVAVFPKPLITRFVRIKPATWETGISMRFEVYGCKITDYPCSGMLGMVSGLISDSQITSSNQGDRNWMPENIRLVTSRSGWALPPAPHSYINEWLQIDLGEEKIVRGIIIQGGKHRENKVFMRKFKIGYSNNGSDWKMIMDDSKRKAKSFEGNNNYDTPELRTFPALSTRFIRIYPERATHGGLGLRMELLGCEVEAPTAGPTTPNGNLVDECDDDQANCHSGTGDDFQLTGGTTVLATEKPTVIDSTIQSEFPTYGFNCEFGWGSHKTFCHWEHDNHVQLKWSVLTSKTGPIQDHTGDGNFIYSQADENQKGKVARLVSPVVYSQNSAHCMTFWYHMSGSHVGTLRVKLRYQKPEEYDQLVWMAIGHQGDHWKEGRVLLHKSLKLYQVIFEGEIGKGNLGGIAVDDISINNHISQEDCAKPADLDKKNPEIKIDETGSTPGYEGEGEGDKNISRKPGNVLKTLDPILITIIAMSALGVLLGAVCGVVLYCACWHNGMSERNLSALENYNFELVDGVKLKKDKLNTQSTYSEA
How it was run: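 Human NRP1-b1 (residues 273–427, His6-tagged) was amine-coupled to a CM5 chip at high and low density; an unmodified spot served as reference. Runs were at 25 °C in PBS with 0.05% P20 and 3% DMSO. Compound was tested as 2-fold dilutions from 16 µM to 31 nM with 60 s injections. KD was taken from steady-state responses, DMSO-corrected; mean ± SD of the two surfaces.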

in vivo = details: mouse, iv, 2.5 mg/kg

SMILES | Kd (Neuropilin-1) | half-life (in vivo)
N=C(N)NCCC[C@H](NC(=O)c1sccc1NS(=O)(=O)c1cc(-c2cccc(CN3CCOCC3)c2)cc2c1OCC2)C(=O)O | 3760 nM | 
N=C(N)NCCC[C@H](NC(=O)c1sccc1NS(=O)(=O)c1cc(-c2cccc3c2CNC3)cc2c1OCC2)C(=O)O | 2470 nM | 
CNC(=O)C1CCN(Cc2cccc(-c3cc4c(c(S(=O)(=O)Nc5ccsc5C(=O)N[C@@H](CCCNC(=N)N)C(=O)O)c3)OCC4)c2)CC1 | 1330 nM | 
N=C(N)NCCC[C@H](NC(=O)c1sccc1NS(=O)(=O)c1cc(-c2ccc3c(c2)CNC3)cc2c1OCC2)C(=O)O | 2170 nM | 
N=C(N)NCCC[C@H](NC(=O)c1sccc1NS(=O)(=O)c1cc(-c2ccccc2CN)cc2c1OCC2)C(=O)O | 1870 nM | 
N=C(N)NCCC[C@H](NC(=O)c1sccc1NS(=O)(=O)c1cc(-c2cccc(CN3CCCCC3)c2)cc2c1OCC2)C(=O)O | 1170 nM | 
N=C(N)NCCC[C@H](NC(=O)c1sccc1NS(=O)(=O)c1cccc2nsnc12)C(=O)O |  | 30 min

Results, then the compound that gave them:

Kd (Neuropilin-1) | half-life (in vivo) | SMILES
1500 nM |  | N=C(N)NCCC[C@H](NC(=O)c1sccc1NS(=O)(=O)c1cc(-c2ccccc2CN2CCC(N3CCOCC3)CC2)cc2c1OCC2)C(=O)O
1380 nM |  | N=C(N)NCCC[C@H](NC(=O)c1sccc1NS(=O)(=O)c1cc(-c2cccc(CN3CCC(N4CCOCC4)CC3)c2)cc2c1OCC2)C(=O)O
1860 nM |  | N#CCC1CCN(Cc2ccccc2-c2cc3c(c(S(=O)(=O)Nc4ccsc4C(=O)N[C@@H](CCCNC(=N)N)C(=O)O)c2)OCC3)CC1
